Tests used:
[1] = compound: C[C@@H](O)[C@H]1C(=O)N2C(C(=O)O)=C(SCCNC=N)C[C@H]12; assay: (§1) Activity of Aeromonas hydrophila metallo-betalactamase CphA expressed in Escherichia coli BL21(DE3) by spectrophotometric analysis in presence of < 0.4 uM zinc ions
In short: (§2)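 Steady-state kinetics (kcat, Km, kcat/Km) at 30°C in 15 mM cacodylate pH 6.5, no added Zn2+ (free [Zn2+] < 0.4 µM), enzyme as the mono-zinc form (one Zn per molecule). Substrates imipenem, nitrocefin and CENTA. N233A mutant from E. coli BL21 (DE3) pLysS Star, purified to homogeneity, mass checked by ESI-MS. Standard errors below 10%.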

[2] = compound: O=C(Cc1cccs1)N[C@@H]1C(=O)N2C(C(=O)O)=C(/C=C/c3ccc([N+](=O)[O-])cc3[N+](=O)[O-])CS[C@H]12; assay: as §1; in short: as §2
[3] = compound: O=C(Cc1cccs1)N[C@@H]1C(=O)N2C(C(=O)O)=C(CSc3ccc([N+](=O)[O-])c(C(=O)O)c3)CS[C@H]12; assay: as §1; in short: as §2
[4] = compound: C[C@@H](O)[C@H]1C(=O)N2C(C(=O)O)=C(SCCNC=N)C[C@H]12; assay: (§3) Ratio of Kcat to Km for Aeromonas hydrophila metallo-betalactamase CphA expressed in Escherichia coli BL21(DE3) by spectrophotometric analysis in presence of < 0.4 uM zinc ions; in short: as §2
[5] = compound: O=C(Cc1cccs1)N[C@@H]1C(=O)N2C(C(=O)O)=C(/C=C/c3ccc([N+](=O)[O-])cc3[N+](=O)[O-])CS[C@H]12; assay: as §3; in short: as §2
[6] = compound: O=C(Cc1cccs1)N[C@@H]1C(=O)N2C(C(=O)O)=C(CSc3ccc([N+](=O)[O-])c(C(=O)O)c3)CS[C@H]12; assay: as §3; in short: as §2

B1: Metallo-beta-lactamase type 2 (Aeromonas hydrophila), P26918 (protein)
chain: MMKGWMKCGLAGAVVLMASFWGGSVRAAGMSLTQVSGPVYVVEDNYYVQENSMVYFGAKGVTVVGATWTPDTARELHKLIKRVSRKPVLEVINTNYHTDRAGGNAYWKSIGAKVVSTRQTRDLMKSDWAEIVAFTRKGLPEYPDLPLVLPNVVHDGDFTLQEGKVRAFYAGPAHTPDGIFVYFPDEQVLYGNCILKEKLGNLSFADVKAYPQTLERLKAMKLPIKTVIGGHDSPLHGPELIDHYEALIKAAPQS
- Km [1]: 340 µM
- kcat [1]: 1200 s⁻¹
- Km [2]: 1300 µM
- kcat [2]: 0.008 s⁻¹
- Km [3]: Not Active
- kcat [3]: Not Active
- kcat/Km [4]: 3.5e+06 M⁻¹ s⁻¹
- kcat/Km [5]: 6 M⁻¹ s⁻¹
- kcat/Km [6]: Not Active

— ChEMBL document CHEMBL1649236, “The structure of the dizinc subclass B2 metallo-beta-lactamase CphA reveals that the second inhibitory zinc ion binds in the histidine site” (Antimicrob Agents Chemother, 2009)
